# Assay results of several laboratories.
# Each line is one published result; the experiments were not run side by side.
# ABL1 T315I phosphorylated: Tyrosine-protein kinase ABL1, phosphorylated (ABL1, Homo sapiens, UniProt P00519, T315I)
# ABL1 F317L phosphorylated: Tyrosine-protein kinase ABL1, phosphorylated (ABL1, Homo sapiens, UniProt P00519, F317L)
# ABL1 phosphorylated: Tyrosine-protein kinase ABL1, phosphorylated (ABL1, Homo sapiens, UniProt P00519)
# ABL1 F317I phosphorylated: Tyrosine-protein kinase ABL1, phosphorylated (ABL1, Homo sapiens, UniProt P00519, F317I)
# ABL1 H396P non-phosphorylated: Tyrosine-protein kinase ABL1, non-phosphorylated (ABL1, Homo sapiens, UniProt P00519, H396P)
# ABL1 H396P: Tyrosine-protein kinase ABL1 (ABL1, Homo sapiens, UniProt P00519, H396P)
# ABL1 M351T phosphorylated: Tyrosine-protein kinase ABL1, phosphorylated (ABL1, Homo sapiens, UniProt P00519, M351T)
# ABL1 E255K phosphorylated: Tyrosine-protein kinase ABL1, phosphorylated (ABL1, Homo sapiens, UniProt P00519, E255K)
# ABL1 H396P phosphorylated: Tyrosine-protein kinase ABL1, phosphorylated (ABL1, Homo sapiens, UniProt P00519, H396P)
# ABL1 non-phosphorylated: Tyrosine-protein kinase ABL1, non-phosphorylated (ABL1, Homo sapiens, UniProt P00519)
# ABL1 Y253F phosphorylated: Tyrosine-protein kinase ABL1, phosphorylated (ABL1, Homo sapiens, UniProt P00519, Y253F)
Compound,target,test,setting,remaining binding
COc1ncc2cc3ccccc3nc2c1C#N,ABL1 T315I phosphorylated,"cell-free assay, competition with immobilised ligand",5 µM,89%
C[C@H](c1ccc(F)cc1)N(Cc1cccc(C(=O)O)c1)C(=O)c1cnc2ccccc2c1,ABL1 F317L phosphorylated,"cell-free assay, competition with immobilised ligand",1 µM,99%
CN(C)c1nccc(-c2cnc3ncccn23)n1,ABL1 phosphorylated,binding,1 µM,57%
O=C(NCCCN1CCOCC1)c1ccc(Nc2ncc(Cl)c(-c3ccc(Cl)s3)n2)cc1,ABL1 F317I phosphorylated,"binding, competition with immobilised ligand",1 µM,99%
C[C@@H]1CN(c2cc(-c3nn(C)c4ccc(OC5(C)CC5)cc34)ncn2)C[C@H](C)O1,ABL1 H396P non-phosphorylated,"cell-free assay, competition with immobilised ligand",1 µM,75%
CN(C)c1ncc(F)c(-c2cnn3ncccc23)n1,ABL1 H396P,binding,1 µM,80%
O=C(c1ccc(Nc2ncc(Cl)c(-c3cc4ccccc4s3)n2)cc1)N1CCC(N2CCCC2)CC1,ABL1 T315I phosphorylated,"binding, competition with immobilised ligand",1 µM,3.3%
CS(=O)(=O)c1cc(C2(NC(=O)c3cncc4c3cnn4-c3ccc(F)cc3)CC2)ccn1,ABL1 M351T phosphorylated,"cell-free assay, competition with immobilised ligand",1 µM,92%
O=C(c1ccc(Nc2ncc(Cl)c(-c3ccc(Cl)s3)n2)cc1)N1CCC(N2CCCC2)CC1,ABL1 F317L phosphorylated,"binding, competition with immobilised ligand",1 µM,58%
O=C(Nc1cccnn1)N1CC(C/C=C/c2cncc(Oc3ccc(C(F)(F)F)cn3)n2)C1,ABL1 F317I phosphorylated,"cell-free assay, competition with immobilised ligand",1 µM,67%
Cc1cnc(Nc2ccc(C(=O)N3CCC(N4CCCC4)CC3)cc2)nc1-c1cc2ccccc2s1,ABL1 T315I phosphorylated,"binding, competition with immobilised ligand",1 µM,2.1%
COc1cnc(Nc2cccc(S(N)(=O)=O)c2)nc1N1CCN(c2ccccc2)CC1,ABL1 F317I phosphorylated,"binding, competition with immobilised ligand",1 µM,98%
CCN1CCN(Cc2ccc(C(=O)Nc3ccc(C)c(Oc4ccc5c(c4)CC(=O)N5)c3)cc2C(F)(F)F)CC1,"Tyrosine-protein kinase ABL1, non-phosphorylated (ABL1, Homo sapiens, UniProt P00519, F317I)","binding, competition with immobilised ligand",1 µM,1%
C=CC(=O)N1CCC(C(=O)NCC(=O)N2CCN(c3nc(-c4cnc(N)nc4C(F)F)nc(N4CCOCC4)n3)CC2)CC1,ABL1 E255K phosphorylated,"binding, competition with immobilised ligand",1 µM,87%
Nc1ncc2c(n1)-c1c([nH]c3ccc(C#CC4CC4)cc13)CCCC2,ABL1 M351T phosphorylated,"binding, competition with immobilised ligand",1 µM,95%
CNC(=O)Nc1ccc2c(c1)[C@@]1(CC2)OC(=O)N(CC(=O)N(Cc2ccc(F)cc2)[C@@H](C)C(F)(F)F)C1=O,ABL1 T315I phosphorylated,"cell-free assay, competition with immobilised ligand",1 µM,87%
c1cncc(-c2cccc(Nc3nccc(NC4CCCCC4)n3)c2)c1,ABL1 H396P phosphorylated,"binding, competition with immobilised ligand",10 µM,29%
COc1ccnn2ncc(-c3ccnc(N(C)C)n3)c12,ABL1 H396P,binding,1 µM,100%
O=C(NCC1CCOCC1)c1n[nH]cc1NC(=O)c1c(F)cccc1F,ABL1 non-phosphorylated,"binding, competition with immobilised ligand",1 µM,88%
CN(CCCC(F)(F)F)c1nccc(-c2cnn3ncccc23)n1,ABL1 phosphorylated,binding,1 µM,100%
O=C(c1ccc(Nc2nccc(-c3cc4ccccc4s3)n2)cc1)N1CCC(N2CCCC2)CC1,ABL1 Y253F phosphorylated,"binding, competition with immobilised ligand",1 µM,6.2%
COc1cnc(Nc2cccc(S(N)(=O)=O)c2)nc1N1CCN(c2ccccc2)C(=O)C1,ABL1 Y253F phosphorylated,"binding, competition with immobilised ligand",1 µM,82%
N#CC1(c2ccccn2)CCN(Cc2cc(C(=O)N3CCCC3)c(=O)n3ccccc23)CC1,ABL1 M351T phosphorylated,"cell-free assay, competition with immobilised ligand",1 µM,100%
C[C@@H](c1ccc(-n2cnc3c(N)ncnc32)cc1)N1CCc2nn(C)c(Cc3ccccc3)c2C1=O,ABL1 H396P phosphorylated,"binding, competition with immobilised ligand",0.1 µM,79%
CO[C@H]1CC[C@H](CNc2ccc(S(=O)(=O)NC(=O)c3ccc(N4CCN(CC5=C(c6ccc(Cl)cc6)CC(C)(C)CC5)CC4)cc3Oc3cnc4[nH]ccc4c3)cc2[N+](=O)[O-])CC1,ABL1 non-phosphorylated,"cell-free assay, competition with immobilised ligand",1 µM,71%
N[C@@H]1CCN(c2nccc(-c3cnn4ncccc34)n2)C1,"Tyrosine-protein kinase ABL1 (ABL1, Homo sapiens, UniProt P00519, T315I)",binding,1 µM,95%
CNC(=O)[C@@H]1CC[C@@H](n2c(-c3ccc4cnccc4c3)nc3ccc(C(=O)NCc4cccc(C(N)=O)c4)cc32)C1,ABL1 M351T phosphorylated,"binding, competition with immobilised ligand",1 µM,92%
CN1CCN(c2cnc3c(C4CCN(C(=O)c5ccc(OC(F)(F)F)cc5N)CC4)ncnc3c2)CC1,ABL1 E255K phosphorylated,"binding, competition with immobilised ligand",1 µM,98%
O=C(NCCCN1CCOCC1)c1ccc(Nc2nccc(-c3cc4ccccc4s3)n2)cc1,ABL1 F317I phosphorylated,"binding, competition with immobilised ligand",1 µM,84%
O=C(Nc1c[nH]nc1C(=O)NC1CCNCC1)c1cc(F)cc(F)c1,ABL1 H396P non-phosphorylated,"binding, competition with immobilised ligand",1 µM,90%
